Measured values from ChEMBL document CHEMBL4229560, “Increasing C-Terminal Hydrophobicity Improves the Cell Permeability and Antiproliferative Activity of PACE4 Inhibitors against Prostate Cancer Cell Lines” (J Med Chem, 2018).
Where a SMILES comes first, the peptide text is derived from it. [ ]: non-standard residue; d: D form. The star is where a group is joined. NH(4-amidinobenzyl) = N=C(N)c1ccc(CN*)cc1

Tests used:
LNCaP [1] = test: Antitumor activity against human LNCAP cells xenografted in nu mouse assessed as reduction in serum prostate-specific antigen levels at 2 mg/kg/day, iv administered at 24 hr intervals; type: functional; design: scale not given: the % may be the effect or the level left
LNCaP [2] = test: Antiproliferative activity against human LNCAP cells after 72 hrs by MTT assay; type: functional, cell-based
Summary of the method: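 MTT assay run 72 h. Seeding was ~1500 cells/well for DU145 and ~2500 cells/well for LNCaP, in RPMI 1640 with 5% FBS (DU145) or 10% FBS (LNCaP). Medium was changed after 24 h, then inhibitor added at 1–300 µM or 1–150 µM. MTT was added at 1 g/L final for 4 h and formazan dissolved in 2-propanol/HCl. Readings were relative to vehicle (water, 0.1% DMSO). IC50 was from at least two independent experiments.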

Homo sapiens = species: Homo sapiens; test: Selectivity ratio of Ki for recombinant human furin to Ki for recombinant human PACE4
Summary of the method: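 Ki values came from human recombinant enzymes expressed in S2 insect cells. Furin was assayed in 100 mM HEPES pH 7.5, 1 mM CaCl2, 1 mM β-mercaptoethanol and 1.8 g/L BSA. PACE4 was assayed in 20 mM Bis-Tris pH 6.5, 1 mM CaCl2 and 1.8 g/L BSA. Substrate was pERTKR-AMC at 100 µM, with inhibitor at 0–10 µM. Fluorescence (ex 370/em 460 nm) was read for 1 h, and Ki derived by Cheng-Prusoff.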

[3] = Acute toxicity in iv dosed CD1 mouse measured within 5 mins post dose; type: organism-based; conditions: in vivo
Summary of the method: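 Healthy CD1 mice received a single intravenous dose, given at various dose levels, to locate the toxicity threshold as a maximum tolerated dose (MTD).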

LNCaP [4] = test: Antitumor activity against human LNCAP cells xenografted in nu mouse assessed as reduction in tumor volume at 2 mg/kg/day, iv administered at 24 hr intervals; type: functional; design: scale not given: the % may be the effect or the level left
[5] = Half life in human plasma by ion chromatogram-based analysis; type: ADME, cell-free
Summary of the method: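 Peptide at 50 µM was incubated at 37 °C in human serum from male AB plasma. At each time point, plasma was precipitated with MeOH containing Fmoc-Leu-OH internal standard, centrifuged and filtered. Samples were analysed by UPLC-MS. The peptide/standard ratio of total ion chromatogram peak area was expressed relative to 0 h.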

`CC(=O)N[C@H](CC(C)C)C(=O)N[C@@H](CC(C)C)C(=O)N[C@@H](CC(C)C)C(=O)N[C@@H](CC(C)C)C(=O)N[C@@H](CCCNC(=N)N)C(=O)N[C@H](C(=O)N[C@@H](CCCCN)C(=O)NCc1ccc(C(=N)N)cc1)C(C)C` (Ac-[dL]LLLRVK-{NH(4-amidinobenzyl)}) gave an Activity (LNCaP [1]) of 47%, an IC50 (LNCaP [2]) of 45 µM and a Ratio Ki (Homo sapiens) of 2. The MTD at 5 min [3] was 10 mg/kg, the Activity (LNCaP [4]) was 60% and the half-life [5] was 1.7 h.
